{"source": "ChEMBL document CHEMBL5543089", "about": "“Discovery of a novel, highly potent EZH2 PROTAC degrader for targeting non-canonical oncogenic functions of EZH2” (Eur J Med Chem, 2024)", "key": {"MDA-MB-468": {"tested_on": "MDA-MB-468", "assay": "Anti-proliferative activity against human MDA-MB-468 cells assessed as cell growth inhibition measured after 5 days incubation by CCK-8 assay", "format": "functional, cell-based", "conditions": "MDA-MB-468, 120 h", "how_it_was_run": "(§1)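 Cells plated at 3,000–10,000 per well and exposed to serial dilutions for 5 days at 37 °C. CCK-8 (1x) was added for 2–4 h, with absorbance read at 450 nm against a 690 nm reference. IC50 was taken from curve fits. Leukemia lines were grown in RPMI-1640, K562 in IMDM and MDA-MB-468 in DMEM, all with 10 % FBS. Values are means ± SD of two biological experiments (three for BT549 and MDA-MB-468).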"}, "BT-549": {"tested_on": "BT-549", "assay": "Anti-proliferative activity against human BT-549 cells assessed as cell growth inhibition measured after 5 days incubation by CCK-8 assay", "format": "functional, cell-based", "conditions": "BT-549, 120 h", "how_it_was_run": "as §1"}, "EOL1": {"tested_on": "EOL1", "assay": "Anti-proliferative activity against human EOL1 cells assessed as cell viability measured after 5 days incubation by CCK-8 assay", "format": "functional, cell-based", "conditions": "EOL1, 120 h", "how_it_was_run": "as §1"}, "RS4-11": {"tested_on": "RS4-11", "assay": "Anti-proliferative activity against human RS4-11 cells assessed as cell viability measured after 5 days incubation by CCK-8 assay", "format": "functional, cell-based", "conditions": "RS4-11, 120 h", "how_it_was_run": "as §1"}, "MV4-11": {"tested_on": "MV4-11", "assay": "Anti-proliferative activity against human MV4-11 cells assessed as cell viability measured after 5 days incubation by CCK-8 assay", "format": "functional, cell-based", "conditions": "MV4-11, 120 h", "how_it_was_run": "as §1"}, "[1]": {"target": "T1, von Hippel-Lindau disease tumor suppressor/Histone-lysine N-methyltransferase EZH2 (Homo sapiens, UniProt Q15910+P40337)", "T1 sequence (P40337 whole entry, looked up)": "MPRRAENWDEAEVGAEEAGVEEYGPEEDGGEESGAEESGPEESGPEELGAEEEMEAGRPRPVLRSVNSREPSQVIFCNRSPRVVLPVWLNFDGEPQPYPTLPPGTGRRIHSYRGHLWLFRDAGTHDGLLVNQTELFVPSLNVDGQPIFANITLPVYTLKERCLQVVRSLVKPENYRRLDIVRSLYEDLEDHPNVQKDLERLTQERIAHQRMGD", "T1 sequence (Q15910 whole entry, looked up)": "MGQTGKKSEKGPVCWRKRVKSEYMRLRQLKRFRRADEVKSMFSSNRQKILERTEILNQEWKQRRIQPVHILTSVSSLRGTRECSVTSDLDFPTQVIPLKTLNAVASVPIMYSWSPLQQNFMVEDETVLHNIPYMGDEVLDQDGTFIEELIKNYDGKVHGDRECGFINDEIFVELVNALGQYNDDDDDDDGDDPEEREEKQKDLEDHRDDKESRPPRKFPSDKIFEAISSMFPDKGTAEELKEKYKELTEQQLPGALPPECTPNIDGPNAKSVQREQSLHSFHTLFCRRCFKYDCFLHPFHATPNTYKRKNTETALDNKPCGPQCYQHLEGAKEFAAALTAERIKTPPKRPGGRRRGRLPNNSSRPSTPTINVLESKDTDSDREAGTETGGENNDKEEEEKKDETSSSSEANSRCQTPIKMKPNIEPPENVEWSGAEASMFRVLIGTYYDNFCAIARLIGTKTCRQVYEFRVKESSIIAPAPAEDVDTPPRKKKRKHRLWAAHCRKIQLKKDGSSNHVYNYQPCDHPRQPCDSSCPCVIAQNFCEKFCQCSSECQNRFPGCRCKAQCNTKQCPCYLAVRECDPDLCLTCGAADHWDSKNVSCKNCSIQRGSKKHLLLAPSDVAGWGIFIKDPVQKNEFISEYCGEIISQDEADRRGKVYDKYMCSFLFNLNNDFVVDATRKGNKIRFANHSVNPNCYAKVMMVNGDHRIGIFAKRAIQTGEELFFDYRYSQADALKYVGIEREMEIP", "assay": "PROTAC activity at VHL/EZH2 degradation in hMLLr AML cell line EOL1 cells assessed as protein degradation at 0.1 to 1 uM measured after 24 hrs by Western blot analysis", "format": "cell-based", "conditions": "dose 0.1-1 µM", "how_it_was_run": "(§2)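 Cells were seeded at 0.5–2 million per well and treated for 24 h, or for the stated times at 300 nM in the time course. Lysis was in RIPA with protease inhibitors; ~10 μg protein was run on SDS-PAGE and blotted to PVDF. Detection used fluorescent immunoblotting for EZH2, EED and SUZ12, with β-actin as loading control. Blots are representative of two biological experiments.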"}, "[2]": {"target": "T1, von Hippel-Lindau disease tumor suppressor/Histone-lysine N-methyltransferase EZH2", "assay": "PROTAC activity at VHL/EZH2 degradation in hMLLr AML cell line EOL1 cells assessed as protein degradation at 0.1 uM measured after 24 hrs by Western blot analysis", "format": "cell-based", "how_it_was_run": "as §2"}, "[3]": {"target": "T1, von Hippel-Lindau disease tumor suppressor/Histone-lysine N-methyltransferase EZH2", "assay": "PROTAC activity at VHL/EZH2 degradation in hMLLr AML cell line EOL1 cells assessed as protein degradation at 1 uM measured after 24 hrs by Western blot analysis", "format": "cell-based", "how_it_was_run": "as §2"}}, "note": "The source made the active and inactive calls. The rule behind the calls is not given here.", "data": [{"smiles": "CCN(c1cc(-c2ccc(CN3CCOCC3)cc2)cc(C(=O)NCc2c(C)cc(C)[nH]c2=O)c1C)C1CCOCC1", "note": "[TAZEMETOSTAT]", "values": [{"measurement": "IC50", "setting": "MDA-MB-468", "result": "> 2500", "unit": "nM"}, {"measurement": "IC50", "setting": "BT-549", "result": "> 10000", "unit": "nM"}]}, {"smiles": "CCN(c1cc(-c2ccc(OCCCOCC(=O)N[C@H](C(=O)N3C[C@H](O)C[C@H]3C(=O)NCc3ccc(-c4scnc4C)cc3)C(C)(C)C)cc2)cc(C(=O)NCc2c(C)cc(C)[nH]c2=O)c1C)C1CCOCC1", "values": [{"measurement": "IC50", "setting": "EOL1", "result": 5400, "unit": "nM"}, {"measurement": "IC50", "setting": "RS4-11", "result": 4070, "unit": "nM"}, {"measurement": "IC50", "setting": "MV4-11", "result": "> 10000", "unit": "nM"}]}, {"smiles": "CCN(c1cc(-c2ccc(CN3CCN(CCC(=O)NCCCCCC(=O)N[C@H](C(=O)N4C[C@H](O)C[C@H]4C(=O)NCc4ccc(-c5scnc5C)cc4)C(C)(C)C)CC3)cc2)cc(C(=O)NCc2c(C)cc(C)[nH]c2=O)c1C)C1CCOCC1", "values": [{"measurement": "Activity", "setting": "[1]", "result": "inactive"}]}, {"smiles": "CCN(c1cc(-c2ccc(CN3CCN(CCCCCCCOc4cccc5c4C(=O)N(C4CCC(=O)NC4=O)C5=O)CC3)cc2)cc(C(=O)NCc2c(C)cc(C)[nH]c2=O)c1C)C1CCOCC1", "note": "(stereo unspecified)", "values": [{"measurement": "IC50", "setting": "EOL1", "result": 3700, "unit": "nM"}, {"measurement": "IC50", "setting": "RS4-11", "result": 5000, "unit": "nM"}, {"measurement": "IC50", "setting": "MV4-11", "result": 5500, "unit": "nM"}]}, {"smiles": "CCN(c1cc(-c2ccc(CN3CCN(CCC(=O)NCCCCCCC(=O)N[C@H](C(=O)N4C[C@H](O)C[C@H]4C(=O)NCc4ccc(-c5scnc5C)cc4)C(C)(C)C)CC3)cc2)cc(C(=O)NCc2c(C)cc(C)[nH]c2=O)c1C)C1CCOCC1", "values": [{"measurement": "Activity", "setting": "[1]", "result": "inactive"}]}, {"smiles": "CCN(c1cc(-c2ccc(CN3CCN(C(=O)CCCCCCCC(=O)N[C@H](C(=O)N4C[C@H](O)C[C@H]4C(=O)NCc4ccc(-c5scnc5C)cc4)C(C)(C)C)CC3)cc2)cc(C(=O)NCc2c(C)cc(C)[nH]c2=O)c1C)C1CCOCC1", "values": [{"measurement": "IC50", "setting": "EOL1", "result": 420, "unit": "nM"}, {"measurement": "IC50", "setting": "RS4-11", "result": 1400, "unit": "nM"}, {"measurement": "IC50", "setting": "MV4-11", "result": 1000, "unit": "nM"}]}, {"smiles": "CCN(c1cc(-c2ccc(CN3CCN(CCC(=O)NCCCCC(=O)N[C@H](C(=O)N4C[C@H](O)C[C@H]4C(=O)NCc4ccc(-c5scnc5C)cc4)C(C)(C)C)CC3)cc2)cc(C(=O)NCc2c(C)cc(C)[nH]c2=O)c1C)C1CCOCC1", "values": [{"measurement": "Activity", "setting": "[1]", "result": "inactive"}]}, {"smiles": "CCN(c1cc(-c2ccc(CN3CCN(CCC(=O)NCCCCCCCCCC(=O)N[C@H](C(=O)N4C[C@H](O)C[C@H]4C(=O)NCc4ccc(-c5scnc5C)cc4)C(C)(C)C)CC3)cc2)cc(C(=O)NCc2c(C)cc(C)[nH]c2=O)c1C)C1CCOCC1", "values": [{"measurement": "Activity", "setting": "[2]", "result": 100, "unit": "%"}, {"measurement": "Activity", "setting": "[3]", "result": "Active"}]}, {"smiles": "CCN(c1cc(-c2ccc(CN3CCN(CCC(=O)NCCCCCCCC(=O)N[C@H](C(=O)N4C[C@H](O)C[C@H]4C(=O)NCc4ccc(-c5scnc5C)cc4)C(C)(C)C)CC3)cc2)cc(C(=O)NCc2c(C)cc(C)[nH]c2=O)c1C)C1CCOCC1", "values": [{"measurement": "Activity", "setting": "[1]", "result": "Active"}]}, {"smiles": "CCN(c1cc(-c2ccc(CN3CCN(CCC(=O)NCCCCCCCCC(=O)N[C@H](C(=O)N4C[C@H](O)C[C@H]4C(=O)NCc4ccc(-c5scnc5C)cc4)C(C)(C)C)CC3)cc2)cc(C(=O)NCc2c(C)cc(C)[nH]c2=O)c1C)C1CCOCC1", "values": [{"measurement": "Activity", "setting": "[1]", "result": "Active"}]}, {"smiles": "Cc1cc(C)c(CNC(=O)c2cc(-c3ccc(N4CCN(CCCCCCCCCc5cn(CCOCCOCCOCCOCCOCCOCCNc6cccc7c6C(=O)N(C6CCC(=O)NC6=O)C7=O)nn5)CC4)nc3)cc3c2cnn3C(C)C)c(=O)[nH]1", "note": "(stereo unspecified)", "values": [{"measurement": "IC50", "setting": "EOL1", "result": 1000, "unit": "nM"}, {"measurement": "IC50", "setting": "RS4-11", "result": 650, "unit": "nM"}, {"measurement": "IC50", "setting": "MV4-11", "result": 460, "unit": "nM"}]}]}
